According to ChEMBL document CHEMBL1132273, “Subtype-selective N-methyl-D-aspartate receptor antagonists: synthesis and biological evaluation of 1-(arylalkynyl)-4-benzylpiperidines” (J Med Chem, 1999):

Assays:
[1] = biological target: T1, Adrenergic receptor alpha-1 (Rattus norvegicus, UniProt P15823+P23944+P43140); experiment: The compound was tested for binding affinity against Alpha-1 adrenergic receptor from rat using [3H]prazosin as radioligand; assay type: protein assay
T1 sequence (P15823 whole entry): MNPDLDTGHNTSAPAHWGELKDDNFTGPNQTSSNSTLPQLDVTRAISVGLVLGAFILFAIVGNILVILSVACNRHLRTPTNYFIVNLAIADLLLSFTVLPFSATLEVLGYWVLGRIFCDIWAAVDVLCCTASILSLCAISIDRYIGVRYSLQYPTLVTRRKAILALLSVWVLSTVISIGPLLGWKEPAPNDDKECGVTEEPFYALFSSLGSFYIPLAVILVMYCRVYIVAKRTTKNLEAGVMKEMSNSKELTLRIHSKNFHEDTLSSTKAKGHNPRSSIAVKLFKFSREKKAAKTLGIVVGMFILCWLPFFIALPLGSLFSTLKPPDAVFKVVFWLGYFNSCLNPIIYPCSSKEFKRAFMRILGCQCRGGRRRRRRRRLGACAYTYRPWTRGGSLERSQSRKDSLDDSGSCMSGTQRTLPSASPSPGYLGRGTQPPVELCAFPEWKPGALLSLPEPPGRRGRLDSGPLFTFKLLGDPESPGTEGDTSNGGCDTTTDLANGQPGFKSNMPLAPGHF
T1 sequence (P23944 whole entry): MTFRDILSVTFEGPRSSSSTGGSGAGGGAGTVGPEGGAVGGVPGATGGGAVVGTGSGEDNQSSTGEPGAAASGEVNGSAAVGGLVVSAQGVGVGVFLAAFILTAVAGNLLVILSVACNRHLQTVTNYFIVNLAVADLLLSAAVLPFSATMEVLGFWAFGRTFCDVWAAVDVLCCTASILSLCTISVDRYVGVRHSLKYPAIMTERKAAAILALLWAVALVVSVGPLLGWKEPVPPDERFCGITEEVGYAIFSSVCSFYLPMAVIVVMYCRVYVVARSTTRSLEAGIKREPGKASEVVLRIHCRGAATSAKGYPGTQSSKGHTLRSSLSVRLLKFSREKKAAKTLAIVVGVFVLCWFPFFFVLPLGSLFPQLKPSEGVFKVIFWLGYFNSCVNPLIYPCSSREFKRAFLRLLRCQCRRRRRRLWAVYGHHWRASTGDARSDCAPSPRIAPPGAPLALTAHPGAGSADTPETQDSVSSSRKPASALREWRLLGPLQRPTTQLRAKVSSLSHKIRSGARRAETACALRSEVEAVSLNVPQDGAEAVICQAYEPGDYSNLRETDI
T1 sequence (P43140 whole entry): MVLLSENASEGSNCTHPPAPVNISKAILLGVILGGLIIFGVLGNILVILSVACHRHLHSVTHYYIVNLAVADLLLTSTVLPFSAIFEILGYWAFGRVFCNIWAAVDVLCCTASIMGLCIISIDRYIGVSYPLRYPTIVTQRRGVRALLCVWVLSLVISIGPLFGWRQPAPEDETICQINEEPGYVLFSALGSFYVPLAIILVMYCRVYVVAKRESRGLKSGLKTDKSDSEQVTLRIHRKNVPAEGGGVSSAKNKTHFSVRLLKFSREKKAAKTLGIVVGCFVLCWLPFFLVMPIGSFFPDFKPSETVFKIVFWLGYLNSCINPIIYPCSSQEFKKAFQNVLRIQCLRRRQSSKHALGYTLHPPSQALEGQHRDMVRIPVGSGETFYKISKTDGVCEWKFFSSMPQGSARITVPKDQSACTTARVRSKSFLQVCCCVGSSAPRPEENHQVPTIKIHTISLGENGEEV
Outline: (§1)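 Rat cortical membranes (Sprague–Dawley, triple-washed; 200 μg protein) incubated with 0.8 nM [3H]prazosin in 140 mM NaCl/5 mM MgCl2/50 mM Tris-HCl pH 7.4, 60 min at room temperature. Nine concentrations in duplicate, 1% DMSO final. Nonspecific binding defined by 10 μM phentolamine.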

D(2) dopamine receptor = D(2) dopamine receptor (Rattus norvegicus, UniProt P61169); experiment: Binding affinity against Dopamine receptor D2 from rat using [3H]raclopride as radioligand
Outline: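 Washed Sprague–Dawley rat striatal membranes (200 μg protein) incubated with 3 nM [3H]raclopride in 120 mM NaCl/5 mM KCl/50 mM Tris-HCl pH 7.4, 60 min at room temperature. Nine concentrations in duplicate, 1% DMSO final. Nonspecific binding with 300 μM sulpiride.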

[2] = biological target: T2, Glutamate NMDA receptor; Grin1/Grin2a (Rattus norvegicus, UniProt P35439+Q00959); experiment: Antagonistic activity against rat N-methyl-D-aspartate glutamate receptor 1/2A, expressed in Xenopus oocytes; assay type: functional, cell-based, Oocyte
Outline: (§2)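 Two-electrode voltage clamp at -70 mV in nominally Ca2+-free Ringer (NaCl 115, KCl 2, BaCl2 1.8, HEPES 5 mM, pH 7.4). Drugs are given by bath perfusion at 7–10 mL/min, with final DMSO 0.1–1%. Inhibition of NMDA responses is measured, and IC50 is fitted from partial 3–5 point concentration–inhibition curves with a free residual minimum. Mean ± SEM, n as reported.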

[3] = biological target: T3, Glutamate NMDA receptor; Grin1/Grin2b (Rattus norvegicus, UniProt P35439+Q00960); experiment: Antagonistic activity against rat N-methyl-D-aspartate glutamate receptor 1/2B expressed in Xenopus oocytes; assay type: functional, cell-based, Oocyte
Outline: (§3)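 Cloned NR1A/2B receptors in oocytes, recorded by two-electrode voltage clamp at -70 mV in nominally Ca2+-free Ringer (pH 7.4). Drugs are bath perfused, with final DMSO 0.1–1%. IC50 for inhibition of NMDA responses is fitted from partial 3–5 point curves, with the residual fractional response ('min') fixed at 0.15. Mean ± SEM.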

[4] = biological target: T4, Glutamate NMDA receptor; Grin1/Grin2c (Rattus norvegicus, UniProt P35439+Q00961); experiment: Antagonistic activity against rat N-methyl-D-aspartate glutamate receptor 1/2C expressed in Xenopus oocytes; assay type: functional, cell-based, Oocyte; outline: as §2
[5] = biological target: T3, Glutamate NMDA receptor; Grin1/Grin2b; experiment: Antagonistic activity against rat NR1A/2B receptor expressed in Xenopus oocytes; assay type: functional, cell-based, Oocyte; outline: as §3
[6] = biological target: T4, Glutamate NMDA receptor; Grin1/Grin2c; experiment: The compound was tested for antagonistic activity against rat NR1A/2C receptor expressed in Xenopus oocytes; assay type: functional, cell-based, Oocyte
Outline: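 Drugs are given by bath perfusion at 7–10 mL/min, with final DMSO 0.1–1%. Inhibition of NMDA responses is measured, and IC50 is fitted from partial 3–5 point concentration–inhibition curves with a free residual minimum. Mean ± SEM, n as reported.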

[7] = biological target: T2, Glutamate NMDA receptor; Grin1/Grin2a; experiment: Antagonistic activity against rat NR1A/2A receptor, expressed in Xenopus oocytes; assay type: functional, cell-based, Oocyte; outline: as §2
[8] = biological target: T1, Adrenergic receptor alpha-1; experiment: Binding affinity against alpha-1 adrenergic receptor from rat using [3H]-prazosin as radioligand; assay type: protein assay; outline: as §1
[9] = Antagonistic activity against rat NR1A/2A receptor, expressed in Xenopus oocytes.; assay type: functional, cell-based; conditions: Oocyte; outline: as §2

D(2) dopamine receptor, sequence (P61169 whole entry): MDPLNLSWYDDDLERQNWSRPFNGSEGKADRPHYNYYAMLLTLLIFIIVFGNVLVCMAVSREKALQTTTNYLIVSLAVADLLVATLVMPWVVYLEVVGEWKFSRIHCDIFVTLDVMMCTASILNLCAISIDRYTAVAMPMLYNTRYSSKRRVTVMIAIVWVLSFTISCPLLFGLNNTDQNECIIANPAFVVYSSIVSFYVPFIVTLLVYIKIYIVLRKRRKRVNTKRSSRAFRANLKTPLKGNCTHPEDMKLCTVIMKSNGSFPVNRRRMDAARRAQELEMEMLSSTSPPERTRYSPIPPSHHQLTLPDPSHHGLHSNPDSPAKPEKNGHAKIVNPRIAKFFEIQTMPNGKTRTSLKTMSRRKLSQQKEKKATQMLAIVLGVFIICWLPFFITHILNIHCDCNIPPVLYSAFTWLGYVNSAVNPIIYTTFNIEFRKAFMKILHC
T2 sequence (Q00959 whole entry, other chains not shown, the tested form may be a part): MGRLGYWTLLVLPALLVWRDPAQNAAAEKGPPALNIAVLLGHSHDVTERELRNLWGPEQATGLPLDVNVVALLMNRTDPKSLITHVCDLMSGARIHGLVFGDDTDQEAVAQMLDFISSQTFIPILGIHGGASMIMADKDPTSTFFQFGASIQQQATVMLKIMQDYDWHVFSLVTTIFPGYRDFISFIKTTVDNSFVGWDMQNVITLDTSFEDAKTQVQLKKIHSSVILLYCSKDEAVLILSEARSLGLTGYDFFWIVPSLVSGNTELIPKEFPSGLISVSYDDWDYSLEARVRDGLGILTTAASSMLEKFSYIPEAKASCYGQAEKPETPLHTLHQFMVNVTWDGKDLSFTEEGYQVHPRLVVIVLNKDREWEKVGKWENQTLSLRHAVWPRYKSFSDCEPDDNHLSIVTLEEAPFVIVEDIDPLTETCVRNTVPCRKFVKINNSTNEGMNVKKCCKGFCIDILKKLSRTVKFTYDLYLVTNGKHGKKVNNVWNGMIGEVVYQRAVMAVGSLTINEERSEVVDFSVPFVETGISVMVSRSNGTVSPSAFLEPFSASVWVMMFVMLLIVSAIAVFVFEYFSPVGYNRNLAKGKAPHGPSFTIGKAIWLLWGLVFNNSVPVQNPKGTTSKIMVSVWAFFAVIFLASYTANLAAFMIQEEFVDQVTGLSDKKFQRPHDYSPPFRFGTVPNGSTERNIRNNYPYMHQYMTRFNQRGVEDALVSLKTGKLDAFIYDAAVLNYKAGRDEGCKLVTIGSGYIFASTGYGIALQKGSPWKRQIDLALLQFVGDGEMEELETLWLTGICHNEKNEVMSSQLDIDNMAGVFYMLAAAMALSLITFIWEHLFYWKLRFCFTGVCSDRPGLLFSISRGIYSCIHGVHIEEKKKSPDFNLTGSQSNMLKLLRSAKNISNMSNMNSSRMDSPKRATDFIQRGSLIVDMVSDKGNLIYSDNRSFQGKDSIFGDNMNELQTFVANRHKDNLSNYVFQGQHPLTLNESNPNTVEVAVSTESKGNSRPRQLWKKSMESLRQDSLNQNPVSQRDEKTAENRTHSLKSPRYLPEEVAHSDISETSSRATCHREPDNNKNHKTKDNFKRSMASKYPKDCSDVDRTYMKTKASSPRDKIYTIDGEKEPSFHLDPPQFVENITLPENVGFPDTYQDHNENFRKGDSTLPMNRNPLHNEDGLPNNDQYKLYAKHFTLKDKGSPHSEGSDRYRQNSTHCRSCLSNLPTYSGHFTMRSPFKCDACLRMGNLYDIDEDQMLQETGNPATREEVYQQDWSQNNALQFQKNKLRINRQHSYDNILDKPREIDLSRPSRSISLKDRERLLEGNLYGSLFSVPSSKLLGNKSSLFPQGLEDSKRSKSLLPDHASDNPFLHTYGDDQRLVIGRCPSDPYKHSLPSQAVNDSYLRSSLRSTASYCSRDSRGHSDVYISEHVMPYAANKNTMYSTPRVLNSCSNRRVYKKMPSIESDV
T3 sequence (Q00960 whole entry, other chains not shown, the tested form may be a part): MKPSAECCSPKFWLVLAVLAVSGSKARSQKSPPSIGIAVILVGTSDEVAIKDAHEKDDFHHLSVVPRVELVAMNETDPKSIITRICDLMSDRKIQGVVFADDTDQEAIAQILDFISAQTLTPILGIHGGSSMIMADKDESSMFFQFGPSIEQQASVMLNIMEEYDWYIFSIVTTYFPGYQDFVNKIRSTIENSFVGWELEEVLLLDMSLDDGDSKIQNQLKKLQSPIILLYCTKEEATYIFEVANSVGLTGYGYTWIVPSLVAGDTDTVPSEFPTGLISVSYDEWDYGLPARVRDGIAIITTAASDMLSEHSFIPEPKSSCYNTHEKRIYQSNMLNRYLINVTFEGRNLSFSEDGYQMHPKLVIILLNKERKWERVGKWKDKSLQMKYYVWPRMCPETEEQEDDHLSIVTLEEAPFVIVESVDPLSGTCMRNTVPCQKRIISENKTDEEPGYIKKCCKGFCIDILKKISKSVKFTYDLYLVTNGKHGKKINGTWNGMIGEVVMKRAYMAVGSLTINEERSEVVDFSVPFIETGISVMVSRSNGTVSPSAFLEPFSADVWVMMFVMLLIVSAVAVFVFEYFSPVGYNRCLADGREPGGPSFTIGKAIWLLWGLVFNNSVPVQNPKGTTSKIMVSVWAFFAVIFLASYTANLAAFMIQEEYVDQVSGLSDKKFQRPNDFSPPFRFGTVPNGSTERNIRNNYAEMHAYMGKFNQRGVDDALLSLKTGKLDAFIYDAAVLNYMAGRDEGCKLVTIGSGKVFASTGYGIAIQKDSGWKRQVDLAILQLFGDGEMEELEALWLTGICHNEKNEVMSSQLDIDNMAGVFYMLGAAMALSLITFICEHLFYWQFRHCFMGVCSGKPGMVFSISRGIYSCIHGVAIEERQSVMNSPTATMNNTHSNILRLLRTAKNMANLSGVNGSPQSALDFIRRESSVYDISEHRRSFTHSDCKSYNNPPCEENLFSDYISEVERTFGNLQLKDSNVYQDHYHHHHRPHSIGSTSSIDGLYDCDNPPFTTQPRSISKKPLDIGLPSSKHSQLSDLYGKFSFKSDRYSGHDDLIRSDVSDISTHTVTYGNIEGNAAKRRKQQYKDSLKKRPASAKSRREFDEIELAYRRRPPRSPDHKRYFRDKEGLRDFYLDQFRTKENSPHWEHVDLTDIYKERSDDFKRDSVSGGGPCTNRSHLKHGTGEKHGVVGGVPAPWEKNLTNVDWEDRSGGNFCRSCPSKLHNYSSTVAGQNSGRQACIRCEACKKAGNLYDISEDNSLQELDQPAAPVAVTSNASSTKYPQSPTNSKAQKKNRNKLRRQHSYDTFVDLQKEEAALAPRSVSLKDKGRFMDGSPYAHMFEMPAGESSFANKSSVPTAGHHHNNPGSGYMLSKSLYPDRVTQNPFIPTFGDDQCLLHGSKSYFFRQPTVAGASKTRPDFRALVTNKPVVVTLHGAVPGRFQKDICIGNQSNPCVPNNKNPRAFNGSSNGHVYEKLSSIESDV
T4 sequence (Q00961 whole entry, other chains not shown): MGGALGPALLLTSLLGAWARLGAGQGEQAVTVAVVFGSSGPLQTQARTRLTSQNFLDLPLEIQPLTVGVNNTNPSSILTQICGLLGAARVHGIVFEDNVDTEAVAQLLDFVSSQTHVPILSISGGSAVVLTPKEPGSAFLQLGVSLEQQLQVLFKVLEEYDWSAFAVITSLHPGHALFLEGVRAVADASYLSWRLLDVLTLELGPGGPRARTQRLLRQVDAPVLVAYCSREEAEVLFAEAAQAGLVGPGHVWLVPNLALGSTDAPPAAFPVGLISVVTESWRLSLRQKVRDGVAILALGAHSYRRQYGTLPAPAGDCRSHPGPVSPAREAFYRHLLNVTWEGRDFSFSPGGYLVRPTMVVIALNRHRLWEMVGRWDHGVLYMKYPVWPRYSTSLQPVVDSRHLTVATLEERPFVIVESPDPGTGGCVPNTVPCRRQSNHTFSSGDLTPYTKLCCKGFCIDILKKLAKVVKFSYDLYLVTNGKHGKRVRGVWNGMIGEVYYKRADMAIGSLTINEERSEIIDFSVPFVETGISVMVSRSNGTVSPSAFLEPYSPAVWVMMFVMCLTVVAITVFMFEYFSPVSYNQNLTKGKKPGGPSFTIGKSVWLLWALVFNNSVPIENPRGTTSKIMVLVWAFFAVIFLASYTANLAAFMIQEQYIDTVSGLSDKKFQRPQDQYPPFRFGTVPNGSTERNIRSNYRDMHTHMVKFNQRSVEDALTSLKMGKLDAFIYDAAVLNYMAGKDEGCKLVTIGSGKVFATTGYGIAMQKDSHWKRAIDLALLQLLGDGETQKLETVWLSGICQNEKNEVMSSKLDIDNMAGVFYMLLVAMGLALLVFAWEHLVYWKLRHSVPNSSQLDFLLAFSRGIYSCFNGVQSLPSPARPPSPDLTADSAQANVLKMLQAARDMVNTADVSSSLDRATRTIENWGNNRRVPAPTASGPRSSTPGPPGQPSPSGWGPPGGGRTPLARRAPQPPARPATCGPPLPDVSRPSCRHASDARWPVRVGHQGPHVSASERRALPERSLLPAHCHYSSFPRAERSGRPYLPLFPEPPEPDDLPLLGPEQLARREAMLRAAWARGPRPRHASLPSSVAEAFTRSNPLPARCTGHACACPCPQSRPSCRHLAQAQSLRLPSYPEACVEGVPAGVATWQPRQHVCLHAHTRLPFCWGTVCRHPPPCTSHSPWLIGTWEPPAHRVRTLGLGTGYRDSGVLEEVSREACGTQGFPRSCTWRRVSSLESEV

IC50 [1] [µM] | IC50 (D(2) dopamine receptor) [µM] | IC50 [2] [µM] | IC50 [3] [µM] | IC50 [4] [µM] | IC50 [5] [µM] | IC50 [6] [µM] | IC50 [7] [µM] | IC50 [8] [µM] | IC50 [9] [µM] | SMILES
1 | 0.3 | 84 | 0.46 | > 100 |  |  |  |  |  | CNc1ccc(C#CCCN2CCC(Cc3ccccc3)CC2)cc1
 |  |  |  |  | 2.7 | > 100 | > 100 |  |  | Fc1ccc(C#CCCN2CCC(Cc3ccccc3)CC2)cc1
 |  |  |  |  |  | > 100 | > 100 |  |  | O=[N+]([O-])c1ccc(C#CCCN2CCC(Cc3ccccc3)CC2)cc1
 | 1.1 |  |  |  | 0.19 | > 100 | > 100 | 1 |  | Nc1ccc(C#CCCN2CCC(Cc3ccccc3)CC2)cc1N
 |  | 56 | 13 | > 100 |  |  |  |  |  | CC(=O)Nc1ccc(C#CCN2CCC(Cc3ccccc3)CC2)cc1
 | 15 |  |  |  | 0.83 |  | > 100 | 63 |  | Nc1ccc(C#CCCN2CCC(O)(Cc3ccccc3)CC2)cc1
 |  |  |  |  | 3.8 | > 100 | > 100 |  |  | Clc1cccc(C#CCCN2CCC(Cc3ccccc3)CC2)c1
 | 7.9 |  |  |  | 0.65 | > 100 | 29 | 31 |  | Nc1ccc(C#CCCN2CCC(O)(Cc3ccc(F)cc3)CC2)cc1
 |  |  |  |  |  | > 100 | > 100 |  |  | Nc1ccc(C#CCN2CCC(Cc3ccccc3)CC2)cc1
2.2 | 12 | > 100 | 0.15 | > 100 |  |  |  |  |  | CS(=O)(=O)Nc1ccc(C#CCN2CCC(Cc3ccccc3)CC2)cc1
0.8 | 0.3 |  | 0.52 | > 100 |  |  |  |  |  | NCc1cccc(C#CCCN2CCC(Cc3ccccc3)CC2)c1
 |  |  |  |  | 4.2 | > 100 | 42 |  |  | Cc1ccc(C#CCCN2CCC(Cc3ccccc3)CC2)cc1
 |  |  |  |  | 1.1 | > 100 | 70 |  |  | Nc1ccccc1C#CCCN1CCC(Cc2ccccc2)CC1
 |  |  |  |  | 2.6 | > 100 | > 100 |  |  | COc1ccc(C#CCCN2CCC(Cc3ccccc3)CC2)cc1
 |  |  |  |  | 1.1 | > 100 | > 100 |  |  | Nc1cccc(C#CCCN2CCC(Cc3ccccc3)CC2)c1
1.1 | 2.3 | > 100 | 0.28 | > 100 |  |  |  |  |  | CS(=O)(=O)Nc1ccc(C#CCCCN2CCC(Cc3ccccc3)CC2)cc1
 |  |  |  |  | 0.38 | > 100 | 12 |  |  | Nc1ccc(C#CCCCN2CCC(Cc3ccccc3)CC2)cc1

IC50 [1] [µM] | IC50 (D(2) dopamine receptor) [µM] | IC50 [2] [µM] | IC50 [3] [µM] | IC50 [4] [µM] | IC50 [5] [µM] | IC50 [6] [µM] | IC50 [7] [µM] | IC50 [8] [µM] | IC50 [9] [µM] | SMILES
 |  |  |  |  | 4.7 |  |  |  | > 100 | C(#Cc1ccccc1)CCN1CCC(Cc2ccccc2)CC1
 | 1.7 |  |  |  | 0.1 | > 100 | > 100 | 1.5 |  | Oc1ccc(C#CCN2CCC(Cc3ccccc3)CC2)cc1
 |  |  |  |  | 1.2 | > 100 | 85 |  |  | Clc1ccccc1C#CCCN1CCC(Cc2ccccc2)CC1
 |  |  |  |  | 1.2 |  |  |  |  | Nc1ccc(C#CCCN2CCC(Cc3ccc(Cl)cc3)CC2)cc1
 | 0.4 |  |  |  | 0.26 | > 100 | 70 | 0.7 |  | Nc1ccc(C#CCCN2CCC(Cc3ccc(F)cc3)CC2)cc1
 |  | > 100 | 1.4 | > 100 |  |  |  |  |  | CC(=O)Nc1ccc(C#CCCCN2CCC(Cc3ccccc3)CC2)cc1
 |  |  |  |  | 4 | > 100 | 47 |  |  | Clc1ccc(C#CCCN2CCC(Cc3ccccc3)CC2)cc1
1.4 | 0.1 | 22 | 0.31 | > 100 |  |  |  |  |  | NS(=O)(=O)c1ccc(C#CCCN2CCC(Cc3ccccc3)CC2)cc1
 | 0.8 |  |  |  | 0.43 |  |  | 1 |  | Nc1ccc(C#CCCN2CCC(Cc3ccccc3)CC2)cc1
 | 0.29 |  |  |  | 0.17 |  | > 100 | 0.58 |  | Oc1ccc(C#CCCN2CCC(Cc3ccccc3)CC2)cc1
1.1 | 0.1 | > 100 | 0.26 | > 100 |  |  |  |  |  | CC(=O)Nc1ccc(C#CCCN2CCC(Cc3ccccc3)CC2)cc1
 | 0.8 |  |  |  | 0.31 | 27 | 75 | 1.2 |  | Cc1ccc(CC2CCN(CCC#Cc3ccc(N)cc3)CC2)cc1
 |  | > 100 | 15 | > 100 |  |  |  |  |  | CN(C)c1ccc(C#CCCN2CCC(Cc3ccccc3)CC2)cc1
1.2 | 0.2 | > 100 | 0.24 | > 100 |  |  |  |  |  | CS(=O)(=O)Nc1ccc(C#CCCN2CCC(Cc3ccccc3)CC2)cc1
 | 10 |  |  |  | 0.37 | > 100 | 68 | 85 |  | Cc1ccc(CC2(O)CCN(CCC#Cc3ccc(N)cc3)CC2)cc1
 |  | > 100 | 2 | > 100 |  |  |  |  |  | NC(=O)c1ccc(C#CCCN2CCC(Cc3ccccc3)CC2)cc1
